ChEMBL document CHEMBL3286264, “Discovery of novel and selective SIRT6 inhibitors” (J Med Chem, 2014)
Blank lines part the entries; values can stand above or below the compound they belong to. The source made the active and inactive calls. The calls are words filed in the database; no cut-off is given here.

Key:
[1] = organism: Homo sapiens; assay: Selectivity ratio of IC50 for SIRT1 (unknown origin) to IC50 for SIRT6 (unknown origin)
In short: (§1)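 Deacetylase activity measured with commercial fluorescence-based SIRT1, SIRT2 or SIRT6 kits per manufacturer's instructions. Compounds from 50 mM DMSO stocks, tested from 8 μM to 5 mM. IC50 derived by logarithmic nonlinear regression. Three independent determinations per compound.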

[2] = system: BXPC-3; assay: Inhibition of PMA-induced TNF-alpha secretion in human BxPC3 cells at 100 uM incubated for overnight prior to stimulation of PMA for 24 hrs by ELISA; type: functional; conditions: BXPC-3, 24 h
In short: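 BxPC-3 cells (3 × 10^5/well) allowed to adhere 24 h, then incubated overnight with 100 μM compound or vehicle. Stimulated 24 h with 25 ng/mL PMA. TNF-α in supernatants measured by DuoSet ELISA. Expressed as % inhibition.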

[3] = biological target: T1, NAD-dependent protein deacetylase sirtuin-2 (Homo sapiens, UniProt Q8IXJ6); assay: Inhibition of SIRT2 (unknown origin); in short: as §1
T1 sequence (Q8IXJ6 whole entry): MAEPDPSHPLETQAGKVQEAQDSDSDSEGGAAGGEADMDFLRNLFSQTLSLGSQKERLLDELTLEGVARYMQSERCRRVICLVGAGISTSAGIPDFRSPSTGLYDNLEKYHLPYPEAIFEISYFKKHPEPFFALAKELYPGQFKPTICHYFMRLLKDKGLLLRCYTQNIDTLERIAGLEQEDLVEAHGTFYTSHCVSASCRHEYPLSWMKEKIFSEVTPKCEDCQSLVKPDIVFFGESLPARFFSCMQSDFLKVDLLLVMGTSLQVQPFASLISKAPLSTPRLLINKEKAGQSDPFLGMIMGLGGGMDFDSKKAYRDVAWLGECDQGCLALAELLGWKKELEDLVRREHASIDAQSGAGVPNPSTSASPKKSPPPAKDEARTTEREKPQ

[4] = system: BXPC-3; assay: Increase in GLUT1 expression in human BxPC3 cells at 12.5 to 200 uM after 24 hrs by Western blotting analysis; type: functional, cell-based
In short: (§2)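 BxPC-3 cells plated 4 × 10^5 per well and allowed to adhere 24 h. Treated either 24 h at the stated concentrations or for a time course at 200 μM. Lysed in Tris-HCl pH 7.5/NaCl/NP40 buffer. 30 μg protein run on 15% SDS-PAGE and transferred to PVDF. GLUT-1 and γ-tubulin detected by immunoblotting with ECL.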

[5] = system: BXPC-3; assay: Increase in GLUT1 expression in human BxPC3 cell surface at 100 uM after 24 hrs by flow cytometry; type: functional, cell-based
In short: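 BxPC-3 cells plated 4 × 10^5 per well, allowed to adhere 24 h, then exposed 24 h to 100 μM compound or DMSO vehicle. Cells trypsinized, fixed 10 min in 100% methanol at −20 °C, stained with anti-GLUT-1 antibody then anti-mouse IgG2a (each 30 min, 4 °C). Analysed by flow cytometry, 10.000 events/sample.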

[6] = system: BXPC-3; assay: Increase in [14C]-2-deoxy-D-glucose uptake in human BxPC3 cells at 200 uM after 18 hrs by scintillation counting analysis relative to control; type: functional
In short: (§3)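 Human BxPC-3 or rat L6 cells (6 × 10^5/well) treated in triplicate for 18 h with 200 μM (final) compound in complete medium. Uptake measured with 0.5 mM 2-deoxy-D-glucose/[14C]-2-deoxy-D-glucose (0.5 μCi/well) in KRH buffer for 5 min at 37 °C. Cells lysed in 0.1% SDS for scintillation counting. Uptake in presence of cytochalasin B plus phloretin subtracted. Expressed relative to untreated.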

[7] = organism: Homo sapiens; assay: Selectivity ratio of IC50 for SIRT2 (unknown origin) to IC50 for SIRT6 (unknown origin); in short: as §1
[8] = biological target: T2, NAD-dependent protein deacetylase sirtuin-1 (Homo sapiens, UniProt Q96EB6); assay: Inhibition of SIRT1 (unknown origin); in short: as §1
T2 sequence (Q96EB6 whole entry): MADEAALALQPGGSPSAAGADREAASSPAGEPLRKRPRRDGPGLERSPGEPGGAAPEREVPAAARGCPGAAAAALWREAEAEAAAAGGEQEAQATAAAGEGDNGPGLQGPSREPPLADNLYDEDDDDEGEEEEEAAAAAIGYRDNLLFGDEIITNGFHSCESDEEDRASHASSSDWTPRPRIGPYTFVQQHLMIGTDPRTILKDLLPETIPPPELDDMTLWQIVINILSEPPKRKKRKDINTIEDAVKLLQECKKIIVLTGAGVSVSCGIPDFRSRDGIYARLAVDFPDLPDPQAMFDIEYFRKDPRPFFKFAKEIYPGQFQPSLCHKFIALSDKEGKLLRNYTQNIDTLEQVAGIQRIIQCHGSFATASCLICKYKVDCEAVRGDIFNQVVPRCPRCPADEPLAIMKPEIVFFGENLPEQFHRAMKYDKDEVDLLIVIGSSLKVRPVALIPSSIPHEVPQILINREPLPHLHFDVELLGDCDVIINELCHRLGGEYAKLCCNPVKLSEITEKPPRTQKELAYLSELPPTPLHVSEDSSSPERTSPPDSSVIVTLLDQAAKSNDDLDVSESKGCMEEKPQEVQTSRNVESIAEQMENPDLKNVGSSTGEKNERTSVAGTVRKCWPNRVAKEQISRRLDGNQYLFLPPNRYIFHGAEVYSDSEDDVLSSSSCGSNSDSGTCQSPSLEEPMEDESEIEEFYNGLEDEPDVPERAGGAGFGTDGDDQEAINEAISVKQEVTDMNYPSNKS

[9] = biological target: T3, NAD-dependent protein deacylase sirtuin-6 (Homo sapiens, UniProt Q8N6T7); assay: Inhibition of SIRT6 (unknown origin) at 200 uM by fluorescence-based assay
T3 sequence (Q8N6T7 whole entry): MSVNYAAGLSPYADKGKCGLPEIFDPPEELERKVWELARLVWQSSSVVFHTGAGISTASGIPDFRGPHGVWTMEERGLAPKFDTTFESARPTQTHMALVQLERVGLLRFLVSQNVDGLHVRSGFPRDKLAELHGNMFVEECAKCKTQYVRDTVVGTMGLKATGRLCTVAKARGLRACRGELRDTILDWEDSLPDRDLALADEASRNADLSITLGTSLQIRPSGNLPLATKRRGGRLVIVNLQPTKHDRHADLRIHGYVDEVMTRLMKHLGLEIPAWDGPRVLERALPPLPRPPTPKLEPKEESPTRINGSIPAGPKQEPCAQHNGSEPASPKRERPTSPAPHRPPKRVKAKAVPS

[10] = biological target: T3, NAD-dependent protein deacylase sirtuin-6; assay: Inhibition of SIRT6 in human BxPC3 cells assessed as increase in H3K9 acetylation at 100 uM after >18 hrs by immunoblot analysis; type: cell-based; conditions: BXPC-3
In short: (§4)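 BxPC-3 cells plated 4 × 10^5 per well, adhered 24 h, then given 100 μM compound or matching DMSO (final DMSO 2–6‰) for varying times. Lysates (30 μg) resolved on 15% SDS-PAGE and immunoblotted for acetyl-H3K9 and total H3 with ECL. Acetyl-H3K9 normalized to total H3 and expressed as % versus vehicle-treated cells.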

[11] = biological target: T3, NAD-dependent protein deacylase sirtuin-6; assay: Inhibition of SIRT6 in human BxPC3 cells assessed as increase in H3K9 acetylation at 100 uM after 18 hrs by immunoblot analysis; type: cell-based; conditions: BXPC-3; in short: as §4
[12] = system: L6; assay: Increase in [14C]-2-deoxy-D-glucose uptake in rat L6 cells at 200 uM after 18 hrs by scintillation counting analysis relative to control; type: functional; in short: as §3
[13] = biological target: T3, NAD-dependent protein deacylase sirtuin-6; assay: Inhibition of SIRT6 (unknown origin); in short: as §1
[14] = system: BXPC-3; assay: Increase in GLUT1 expression in human BxPC3 cells at 200 uM after 6 hrs by Western blotting analysis; type: functional, cell-based; in short: as §2

Compound: O=c1[nH]c(=O)c2cc(S(=O)(=O)Nc3ccc(Oc4cccnc4)cc3)ccc2[nH]1
Ratio IC50 [1]: 2.96
inhibition at 100 µM [2]: 73%
IC50 [3]: 114 µM
Activity [4]: Active
Activity [5]: Active
fold change (FC) [6]: 1.3
Ratio IC50 [7]: 1.07
IC50 [8]: 314 µM
inhibition [9]: 100%
inhibition [10]: inactive
inhibition [11]: Active
fold change (FC) [12]: 1.98
IC50 [13]: 106 µM

Compound: O=C1NC(=O)C2(CCCCCC2)N1
inhibition [9]: inactive

Compound: O=c1cc(-c2ccccc2)[nH]c(=O)[nH]1
inhibition [9]: inactive

Compound: CCOc1ccc(NC2SC(=O)NC2=O)cc1 (stereo unspecified)
inhibition [9]: inactive

Compound: Cc1nc(=O)c2c([nH]1)CC1CCC(C2)N1Cc1ccc2c(c1)CC(C)O2 (stereo unspecified)
inhibition [9]: inactive

Compound: O=C(CSCc1ccc(Cl)c(Cl)c1)Nc1cnc(O)nc1O
inhibition [9]: inactive

Compound: O=C(CSc1nc[nH]n1)CSc1nc[nH]n1
inhibition [9]: inactive

Compound: O=C(NCc1nc(-c2cccnc2)n[nH]1)c1cnccn1
Ratio IC50 [1]: 1.1
IC50 [3]: 2290 µM
Ratio IC50 [7]: 1.71
IC50 [8]: 1470 µM
inhibition [9]: 12%
IC50 [13]: 1340 µM

Compound: CC1(CCC(=O)O)NC(=O)NC1=O (stereo unspecified)
inhibition [9]: inactive

Compound: COc1ccc(OCC(O)Cn2c(NCCc3ccccc3)nc3c2c(=O)[nH]c(=O)n3C)cc1 (stereo unspecified)
inhibition [9]: inactive

Further lines, with some results ahead:

inhibition [9]: inactive
Compound: O=C(Nc1ccc(NS(=O)(=O)c2ccc(Oc3ccc([N+](=O)[O-])cc3)cc2)cc1)c1ccccc1

Ratio IC50 [1]: 17.7
IC50 [3]: 751 µM
Ratio IC50 [7]: 8.44
IC50 [8]: 1580 µM
IC50 [13]: 89 µM
Compound: O=C(Nc1ccc(O)c(C(=O)O)c1)c1cccc(NC(=O)c2ccco2)c1
inhibition at 100 µM [2]: 50%
Activity [4]: Active
Activity [5]: Active
fold change (FC) [6]: 1.11
fold change (FC) [12]: 1.2

Ratio IC50 [1]: 19.1
IC50 [3]: 1740 µM
Ratio IC50 [7]: 9.63
IC50 [8]: 3470 µM
inhibition [9]: 66%
inhibition [10]: inactive
inhibition [11]: Active
IC50 [13]: 181 µM
Compound: N=C(Nc1ccccc1)SC1CC(=O)N(c2ccc(C(=O)O)cc2)C1=O (racemic)
inhibition at 100 µM [2]: 53%
fold change (FC) [6]: 3.09
fold change (FC) [12]: 1.55
Activity [14]: Active

inhibition [9]: inactive
Compound: NC(=O)c1ccc[n+](CCCCCC[n+]2cccc(C(N)=O)c2)c1
